IC50 and Activity data for 34 compounds are collected here from ChEMBL document CHEMBL1140877, “Synthesis and evaluation of Hsp90 inhibitors that contain the 1,4-naphthoquinone scaffold” (Bioorg Med Chem, 2009).

For assay [1], the system named is MCF7. In words: Antiproliferative activity against ERalpha positive human MCF7 cells after 72 hrs by MTS/PMS assay. Type of assay: functional, cell-based. The settings on record: MCF7, 72 h. The procedure, abridged:
(§1)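 MCF-7 and SKBr3 cells grown in 1:1 DMEM:Ham's F-12 with non-essential amino acids, 2 mM L-glutamine, penicillin/streptomycin, 10% FBS. Seeded 2000 cells/well, attached overnight, then exposed to varying concentrations in DMSO (1% final) for 72 hr at 37 °C, 5% CO2. Viable cells read by MTS/PMS; 1% DMSO wells set as 100% proliferation. Mean ± SEM, three experiments in triplicate.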

Assay [2] deals with SK-BR-3. The assay can be described thus: Antiproliferative activity against ERalpha negative/Her2 over expressing human SKBR3 cells after 72 hrs by MTS/PMS assay. The format is functional, cell-based. The settings on record: SK-BR-3, 72 h. The procedure, abridged: as §1
Assay [3] addresses T1, Heat shock protein HSP90 (Homo sapiens, UniProt P07900+P08238). The assay can be described thus: Inhibition of Hsp90 in human SKBR3 cells assessed as down-regulation of Her2 protein by ELISA. The format is cell-based. The settings on record: sk-br-3. The procedure, abridged: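 SKBr3 cells seeded 3000/well, attached overnight, dosed at varying concentrations for 24 hr. Cells washed with ice-cold PBS/1% Tween, fixed and permeabilised in -20 °C methanol (4 °C, 10 min), blocked in 5% BSA/PBST 1 hr, probed with rabbit anti-Her2 (1:500, 4 °C overnight), then HRP anti-rabbit IgG (1:1000, 2 hr rt); chemiluminescence read. Mean ± SEM, three experiments in triplicate.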
A general note: ELISA stands for enzyme-linked immunosorbent assay.

Assay [4] can be described thus: Inhibition of Hsp90-dependent renaturation of firefly luciferase in rabbit reticulocyte lysate at 25 ug/mL. Further details: species or system Oryctolagus cuniculus.
The target in assay [5] is T1, Heat shock protein HSP90. The assay can be described thus: Inhibition of Hsp90 in human MCF7 cells assessed as degradation of Akt protein by Western blot analysis. Type of assay: cell-based. The procedure, abridged:
(§2)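 MCF-7 cells seeded at 1×10^6 per dish, attached overnight, treated at varying concentrations for 24 h (37 °C, 5% CO2), then harvested and immunoblotted for client proteins (Her2, Raf-1, Akt) with actin as non-client reference; GA (500 nM) and DMSO as controls.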
Background: Immunoblotting shows a protein as a band on a membrane.

For assay [6], the target named is T1, Heat shock protein HSP90. In words: Inhibition of Hsp90 in human MCF7 cells assessed as degradation of Her2 protein by Western blot analysis. The format is cell-based. The method, boiled down:
as §2

Assay [7] has as its target T1, Heat shock protein HSP90. The assay can be described thus: Inhibition of Hsp90 in human MCF7 cells assessed as degradation of Raf1 protein by Western blot analysis. Type of assay: cell-based. The method, boiled down:
as §2

Broadly, the IC50 is the concentration that inhibits the measured activity by half. In the case of `COc1ccc(C2=C(NC(=O)c3cccc(Cl)c3)C(=O)c3ccccc3C2=O)cc1`, the IC50 in assay [1] is 3400 nM; in assay [2], 9.5 µM; in assay [3], 12.9 µM.

On to `CC(=O)NC1=C(c2ccccc2)C(=O)c2ccccc2C1=O`, for which the IC50 was 1600 nM in assay [1], 1.5 µM in assay [2] and 3.2 µM in assay [3].

`COc1cccc(C2=C(NC(=O)c3ccccc3)C(=O)c3ccccc3C2=O)c1`: the half-inhibitory concentration (IC50) in assay [1] was determined as 1400 nM; in assay [3] it was 2.7 µM.

In the case of `CC(=O)NC1=C(c2ccc(Cl)cc2)C(=O)c2ccccc2C1=O`, the concentration for half-maximal inhibition (IC50) in assay [4] is 200 nM; in assay [1], 1400 nM; in assay [2] it was 1.8 µM; in assay [3], 5.3 µM. Moreover, the Activity result in assay [5], in assay [6] and in assay [7] was “Dose-dependent effect” in each case.

As for `COc1ccc(C2=C(NC(=O)c3ccc(Cl)cc3)C(=O)c3ccccc3C2=O)cc1`, the IC50 in assay [1] is 3300 nM; in assay [3] it was 3 µM.

Take `COc1cccc(-c2cc(C(=O)NC3=C(Cl)C(=O)c4ccccc4C3=O)ccc2OC)c1`: the IC50 in assay [4] was determined as 1600 nM; in assay [1], 3000 nM; in assay [3] it was 1.7 µM. The Activity result in assay [5], in assay [6] and in assay [7] was “Dose-dependent effect” each time.

`O=C1c2ccccc2C(=O)c2c1nc1ccccn21`: the IC50 turned out to be 20 nM in assay [4], 830 nM in assay [1], 0.87 µM in assay [2] and 1.2 µM in assay [3].

As for `O=C(NC1=C(c2cccc(Cl)c2)C(=O)c2ccccc2C1=O)c1ccccc1`, the IC50 in assay [1] stood at 4800 nM; in assay [2], 12.7 µM; in assay [3], 6.3 µM.

As to `COc1cccc(C2=C(NC(C)=O)C(=O)c3ccccc3C2=O)c1`, the half-maximal inhibitory concentration (IC50) in assay [1] was 2700 nM; in assay [2] it was 3.9 µM; in assay [3], 4.8 µM.

On to `CC(=O)NC1=C(N2CCOCC2)C(=O)c2nonc2C1=O`, for which the IC50 in assay [4] amounted to 380 nM; in assay [1], 19000 nM; in assay [2], 2.9 µM; in assay [3], 1.2 µM.

With `COc1ccccc1C1=C(NC(=O)c2ccccc2)C(=O)c2ccccc2C1=O`, the concentration for half-maximal inhibition (IC50) in assay [4] was found to be 39000 nM; in assay [1], 2200 nM; in assay [2], 1.9 µM; in assay [3], 3 µM.

Take `COc1ccc(C2=C(NC(=O)c3ccccc3OC)C(=O)c3ccccc3C2=O)cc1`: the figures for the IC50 in assay [1], in assay [2] and in assay [3] were 2100 nM, 7.9 µM and 5.8 µM, respectively.

For `CC(=O)NC1=C(Cl)C(=O)c2ccccc2C1=O`, the IC50 in assay [4] was determined as 5000 nM; in assay [1], 1700 nM; in assay [2], 0.6 µM; in assay [3] it was 6.6 µM.

In the case of `O=C(NC1=C(c2ccccc2Cl)C(=O)c2ccccc2C1=O)c1ccccc1`, the concentration for half-maximal inhibition (IC50) came to 4 µM in assay [2] and 1.8 µM in assay [3].

As for `CC(=O)NC1=C(c2ccc(Oc3ccccc3)cc2)C(=O)c2ccccc2C1=O`, the IC50 came to 2500 nM in assay [1], 12.1 µM in assay [2] and 24.6 µM in assay [3].

Turning to `O=C(NC1=C(c2ccc(Oc3ccccc3)cc2)C(=O)c2ccccc2C1=O)c1ccccc1`, the IC50 was 23000 nM in assay [1], above 100 µM in assay [2] and above 100 µM in assay [3].

For the compound `COc1ccc(C2=C(NC(=O)c3ccccc3Cl)C(=O)c3ccccc3C2=O)cc1`, the Activity entry in assay [5], in assay [6] and in assay [7] was “Dose-dependent effect” throughout. The results for the IC50 in assay [1], in assay [2] and in assay [3] were 2200 nM, 5.5 µM and 2 µM, respectively.

As for `CC(=O)NC1=C(c2ccccc2Cl)C(=O)c2ccccc2C1=O`, the IC50 was 3000 nM in assay [1], 3.6 µM in assay [2] and 2.3 µM in assay [3].

For `CC(=O)C1=C(c2ccccc2)C(=O)c2ccccc2C1=O`, the concentration for half-maximal inhibition (IC50) in assay [4] is 250 nM; in assay [1], 210 nM; in assay [2], 0.82 µM; in assay [3], 3.3 µM.

`COc1ccccc1C1=C(NC(C)=O)C(=O)c2ccccc2C1=O`: the 50% inhibitory concentration (IC50) came to 1600 nM in assay [4], 2200 nM in assay [1], 1.7 µM in assay [2] and 2.5 µM in assay [3].

As to `COc1ccc(C2=C(NC(=O)c3cccc(OC)c3)C(=O)c3ccccc3C2=O)cc1`, the values for the IC50 in assay [1], in assay [2] and in assay [3] were 1800 nM, 6.4 µM and 44.2 µM, respectively.

As to `O=C(NC1=C(c2ccc(Cl)cc2)C(=O)c2ccccc2C1=O)c1ccccc1`, the IC50 amounted to 1400 nM in assay [4], 2600 nM in assay [1], 8.5 µM in assay [2] and 1.8 µM in assay [3].

With `COc1ccc(C2=C(NC(=O)c3ccccc3)C(=O)c3ccccc3C2=O)cc1`, the IC50 in assay [1] amounted to 1400 nM; in assay [2] it was 4 µM; in assay [3] it was 2.8 µM.

For `O=C(NC1=C(c2ccccc2)C(=O)c2ccccc2C1=O)c1ccccc1`, the half-maximal inhibitory concentration (IC50) was determined as 2100 nM in assay [1], 6.8 µM in assay [2] and 3.8 µM in assay [3].

Take `O=C(NC1=C(Cl)C(=O)c2ccccc2C1=O)c1ccccc1`: the IC50 is 1800 nM in assay [1], 2.1 µM in assay [2] and 30.1 µM in assay [3].

`COc1ccc(C(=O)NC2=C(c3ccc(OC)cc3)C(=O)c3ccccc3C2=O)cc1`: the IC50 came out at 24000 nM in assay [4], 1500 nM in assay [1], 6.4 µM in assay [2] and 2.4 µM in assay [3].

With `COc1ccc(C2=C(NC(=O)C3CCCCC3)C(=O)c3ccccc3C2=O)cc1`, the IC50 turned out to be 1400 nM in assay [4], 1900 nM in assay [1], 4.8 µM in assay [2] and 2.5 µM in assay [3].

For the compound `COc1ccc(C2=C(NC(C)=O)C(=O)c3ccccc3C2=O)cc1`, the half-maximal inhibitory concentration (IC50) was 2.7 µM in assay [2] and 2.2 µM in assay [3].

Turning to `COc1ccc(C2=C(NC(=O)c3ccc(OC)c(-c4cccc(OC)c4)c3)C(=O)c3ccccc3C2=O)cc1`, the IC50 in assay [4] is 86000 nM; in assay [1] it was above 100000 nM; in assay [2], above 100 µM; in assay [3], above 100 µM.

Regarding `CC(=O)NC1=C(c2ccc3oc4ccccc4c3c2)C(=O)c2ccccc2C1=O`, the values for the 50% inhibitory concentration (IC50) in assay [1], in assay [2] and in assay [3] were 2400 nM, 6.8 µM and 13.3 µM, respectively.

For `CC(=O)NC1=C(c2cccc(Cl)c2)C(=O)c2ccccc2C1=O`, the IC50 stood at 1300 nM in assay [1], 2.5 µM in assay [2] and 2 µM in assay [3].

Take `COc1ccc(C2=C(NC(=O)c3ccc4ccccc4c3)C(=O)c3ccccc3C2=O)cc1`: the 50% inhibitory concentration (IC50) in assay [1] is 6800 nM; in assay [2], above 100 µM; in assay [3] it was above 100 µM.

Turning to `O=C(NC1=C(c2ccc3oc4ccccc4c3c2)C(=O)c2ccccc2C1=O)c1ccccc1`, the figures for the half-inhibitory concentration (IC50) in assay [1], in assay [2] and in assay [3] were 6000 nM, above 100 µM and above 100 µM, respectively.

For the compound `COc1ccc(C2=C(NC(=O)c3cccc4ccccc34)C(=O)c3ccccc3C2=O)cc1`, the results for the 50% inhibitory concentration (IC50) in assay [1], in assay [2] and in assay [3] were 2200 nM, 5.8 µM and 9.9 µM, respectively.
